Measurements from different studies.
Lines come from different studies, so protocols differ.
Target: Serine/threonine-protein kinase BRSK1 (BRSK1, Homo sapiens, UniProt Q8TDC3)
One construct used (Q8TDC3 1-778): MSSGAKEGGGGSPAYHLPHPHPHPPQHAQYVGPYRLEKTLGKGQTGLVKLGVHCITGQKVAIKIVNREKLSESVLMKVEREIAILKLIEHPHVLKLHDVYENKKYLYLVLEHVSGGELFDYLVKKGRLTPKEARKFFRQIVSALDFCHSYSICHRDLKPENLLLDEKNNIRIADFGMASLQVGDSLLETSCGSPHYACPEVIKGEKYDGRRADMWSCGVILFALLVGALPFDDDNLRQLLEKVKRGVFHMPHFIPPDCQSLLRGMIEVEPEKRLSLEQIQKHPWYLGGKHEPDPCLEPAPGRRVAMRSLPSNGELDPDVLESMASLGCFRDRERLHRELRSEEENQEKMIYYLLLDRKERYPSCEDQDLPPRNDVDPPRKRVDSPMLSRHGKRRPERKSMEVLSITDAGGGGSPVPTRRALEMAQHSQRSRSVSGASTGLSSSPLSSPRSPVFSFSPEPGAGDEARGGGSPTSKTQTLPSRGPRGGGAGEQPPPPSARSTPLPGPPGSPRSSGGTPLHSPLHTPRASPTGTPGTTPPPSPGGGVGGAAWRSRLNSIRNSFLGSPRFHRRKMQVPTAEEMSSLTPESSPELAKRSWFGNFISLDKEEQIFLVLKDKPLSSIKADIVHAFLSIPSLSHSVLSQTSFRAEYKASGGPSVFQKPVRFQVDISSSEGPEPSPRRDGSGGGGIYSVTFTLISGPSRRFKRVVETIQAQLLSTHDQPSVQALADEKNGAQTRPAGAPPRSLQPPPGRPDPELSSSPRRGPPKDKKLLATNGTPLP

Structure (SMILES) | read-out | action | technique | tested at | endpoint | value
C#Cc1cc(-c2cc(Nc3nc(N[C@@H](C)c4ccc(F)cn4)ncc3Cl)n[nH]2)ccc1C=O | enzyme activity | inhibitor | – | 0.2 µM | inhibition | 10.3%
CO[C@@H]1[C@H](N(C)C(=O)c2ccccc2)C[C@H]2O[C@]1(C)n1c3ccccc3c3c4c(c5c6ccccc6n2c5c31)C(=O)NC4 | enzyme activity | inhibitor | – | 1 µM | inhibition | 48%
C1=C/COCc2cc(ccc2OCCN2CCCC2)Nc2nccc(n2)-c2cccc(c2)COC/1 | binding | – | – | 0.1 µM | remaining binding | 99%
COc1ccc2oc(-c3ccc4nc(N)oc4c3)c/c(=N\c3ccccc3NC(=O)CCN)c2c1 | binding | – | – | 1 µM | remaining binding | 103%
COc1ccc2[nH]c3c4[nH]c5ccc(OC)cc5c4c4c(c3c2c1)C(=O)NC4=O | binding | – | – | 1 µM | remaining binding | 10%
CCCCC(=O)Nc1ccc(-c2ccc3ncn(CCC)c(=O)c3c2)cn1 | binding | – | competition with immobilised ligand | 0.5 µM | remaining binding | 100%
Cc1ccc(NC(=O)c2ccnc(C(F)(F)F)c2)cc1-c1cc(OCCO)nc(N2CCOCC2)c1 | binding | – | – | 1 µM | remaining binding | 93%
C=CC(=O)N1CCC([C@@H]2CCNc3c(C(N)=O)c(-c4ccc(Oc5ccccc5)cc4)nn32)CC1 | enzyme activity | inhibitor | – | 1 µM | inhibition | 0%
